In ChEMBL document CHEMBL1773014, “Cytotoxic pentacyclic and tetracyclic aromatic sesquiterpenes from Phomopsis archeri” (J Nat Prod, 2011):
pIC50: −log10 of the molar value. ≈ marks a conversion by molar mass, not a printed value.

How the values were obtained:
Plasmodium falciparum = assay: Antimalarial activity against multidrug-resistant Plasmodium falciparum K1 assessed as reduction in uptake of [3H]-hypoxanthine by microculture radioisotope technique; type: functional, organism-based
Outline: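 P. falciparum K1 (multidrug-resistant) cultured by the Trager–Jensen method and tested in vitro by microculture radioisotope technique. Parasite growth read as [3H]-hypoxanthine uptake. IC50 taken as the concentration giving 50% reduction in growth. Dihydroartemisinin served as the reference standard.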

[1] = Cytotoxicity against human KKU-M214 cells by sulforhodamine B assay; type: functional, cell-based
[2] = Cytotoxicity against human KKU-M213 cells by sulforhodamine B assay; type: functional, cell-based
KB = assay: Cytotoxicity against human KB cells by sulforhodamine B assay; type: functional, cell-based
[3] = system: Mycobacterium tuberculosis; assay: Antimycobacterial activity against Mycobacterium tuberculosis H37Ra by microplate alamar blue assay; type: functional
[4] = Cytotoxicity against human KKU-M139 cells by sulforhodamine B assay; type: functional, cell-based
[5] = Cytotoxicity against human KKU100 cells by sulforhodamine B assay; type: functional, cell-based
[6] = Cytotoxicity against human KKU-M156 cells by sulforhodamine B assay; type: functional, cell-based

SMILES	pIC50 (Plasmodium falciparum)	IC50 [1]	IC50 [2]	IC50 (KB)	MIC [3]	IC50 [4]	IC50 [5]	IC50 [6]	IC50 (Plasmodium falciparum)
C[C@H]1[C@@H](O)O[C@@H]2O[C@@]3(C)CC[C@H]4[C@H](C)CC[C@@H]1[C@@]24OO3 [ARTENIMOL]	8.36								
Cc1c2ccncc2c(C)c2c1[nH]c1ccccc12 [ELLIPTECINE]		0.21 µg/mL (≈ 0.853 µM)	0.3 µg/mL (≈ 1.22 µM)	0.19 µg/mL (≈ 0.771 µM)					
NNC(=O)c1ccncc1 [ISONIAZID]					0.23 µg/mL (≈ 1.68 µM)				
CC(=O)O[C@H]1CC[C@]2(C)[C@H]3Cc4c(O)cc5c(c4O[C@@]3(C)CC[C@H]2C1(C)C)COC5=O [KAMPANOL A]		> 20 µg/mL	19.6 µg/mL (≈ 45.7 µM)			> 20 µg/mL	> 20 µg/mL	> 20 µg/mL	
CC1(C)[C@@H](O)CC[C@]2(C)[C@H]3Cc4c(O)cc5c(c4O[C@@]3(C)CC[C@@H]12)COC5=O [PHOMOARCHERIN A]		> 20 µg/mL	16.6 µg/mL (≈ 43 µM)	42.1 µg/mL (≈ 109 µM)	> 200 µg/mL	> 20 µg/mL	> 20 µg/mL	> 20 µg/mL	> 20 µg/mL
CC1(C)C(=O)CC[C@]2(C)[C@H]3Cc4c(O)cc5c(c4O[C@@]3(C)CC[C@@H]12)COC5=O [PHOMOARCHERIN B]		5 µg/mL (≈ 13 µM)	> 20 µg/mL	9.4 µg/mL (≈ 24.4 µM)	50 µg/mL (≈ 130 µM)	0.1 µg/mL (≈ 0.26 µM)	8 µg/mL (≈ 20.8 µM)	2 µg/mL (≈ 5.2 µM)	0.79 µg/mL
Cc1cc(O)c2c(c1C=O)O[C@@]1(C)CC[C@H]3C(C)(C)C(=O)CC[C@]3(C)[C@H]1C2 [PHOMOARCHERIN C]		18.8 µg/mL (≈ 50.7 µM)	15.4 µg/mL (≈ 41.6 µM)			8.9 µg/mL (≈ 24 µM)	8.9 µg/mL (≈ 24 µM)	18 µg/mL (≈ 48.6 µM)	
